Screens (PubChem)
Yeast lifespan up = compounds extending yeast replicative lifespan, primary screen, S. cerevisiae, OD615 | S. cerevisiae growth with nicotinamide; deaD strain in restrictive glucose medium | inhibition of the nicotinamide effect, % at 10 µM | hit rate 0.68% among 130,000;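 active means inhibition above a set limit, placed 3 SD over the median of all compounds, cut at about 26% in these data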;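 further: 0% = nicotinamide-treated wells and 100% = cells grown without nicotinamide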
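Assay system: DeaD-strain S. cerevisiae. Medium: CSMM-D glucose medium, restrictive. Reagent: nicotinamide, 1.5 mM, co-present with compound. Compound: 10 µM single point, 0.25% DMSO. Schedule: culture preincubation 4 h, compound exposure 48 h, both 30 °C. Detection: absorbance at 615 nm.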
Insulin prom up = insulin promoter activators in MIN6 cells, imaging, high-content screening, mouse beta cells; MIN6 insulin promoter-GFP reporter; active compounds read high; z-score at 5 µM; hit rate 0.3% among 190,000; AID 1625, 2009;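 active means z-score above 3 at 5 µM with at least 500 cells counted in the well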
RAM network inh = inhibitors of the yeast RAM network, primary screen, dse1pr::URA3 reporter, 5-FOA selection; S. cerevisiae dse1pr::URA3 reporter, 5-FOA growth OD615, 2 d; analog-sensitive cbk1-as2 kinase mutant strain; inhibition, % at 50 µM; hit rate 1.8% among 190,000; AID 868, 2007;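 active means inhibition above a set limit, 3 SD over mean compound inhibition, cut at about 8.4% in these data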;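 further: 0% = DMSO-only wells with no growth and 100% = 10 µM 1-NA-PP1 full growth; inhibition rescues growth on 5-FOA so higher OD means more RAM inhibition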
BB579 growth dn = growth inhibitors of yeast BB579 in restrictive medium, primary screen, yeast lifespan-shortening project, S. cerevisiae; AID 804, 2007; hit rate 0.51% among 140,000; inhibition, % at 10 µM; OD615, 48 h;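 active means inhibition above a set limit, 3 SD over the mean compound inhibition, cut at about 44% in these data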
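controls = amphotericin B 10 µg/mL, positive | assay system = DeaD yeast strain BB579 | schedule = 48 h compound exposure at 30 °C after 4 h preincubation | detection = OD615 turbidity measurement | medium = restrictive CSMM-D medium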
INS promoter inh = inhibitors of insulin promoter-driven GFP, primary screen, imaging, TRM-6 cells, eGFP reporter, cell count; reporter expression induced with tamoxifen; inhibition, % at 2 µM; hit rate 0.9% among 130,000;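 active means inhibition above the mean plus 3 SD, with well images judged a real hit on visual review, cut at about 60% in these data, passing the limit was not always enough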
* hit, by the source's call; · = no result shown. Shown are actives, neighbours in structure and some others; about 3.1% of the full set was active somewhere.

SMILES | Yeast lifespan up | Insulin prom up | RAM network inh | BB579 growth dn | INS promoter inh
COc1ccccc1NC(=O)Cc1nnc(SCC(=O)Nc2ccccc2F)n1C | · | -0.13 | 3 | · | 0
Cc1cccc(C2c3[nH]c4ccccc4c3CCN2Cc2cnn(-c3ccc(F)cc3)c2)n1 (configuration not stated) | · | · | 2 | · | 10
O=C(COC(=O)CC1c2ccccc2CCN1S(=O)(=O)c1ccc(F)cc1)Nc1ccccc1 (configuration not stated) | 2 | -0.16 | 8.6* | 5 | -15
CC(=O)Nc1ccc(Nc2cc(-c3ccccc3)nc3ncnn23)cc1 | · | 0.23 | 4 | · | -14
Cc1cccc(C(=O)Oc2csc(=S)n2C(=O)c2cccc(C)c2)c1 | · | · | -1 | 44* | -27
CC(=O)Nc1ccc(S(=O)(=O)NCCSCc2ccccc2Cl)cc1 | 0 | -0.52 | 1 | -36 | 7
COc1ccc(C)cc1NC(=O)CC(NC(C)=O)c1ccccc1 (configuration not stated) | · | 4.5* | 2 | · | 19
CCCCC1(CO)C(=O)N(c2ccccc2)N(c2ccccc2)C1=O | · | -0.37 | · | · | ·
Cc1cc(NC(=O)COc2ccc(N(C)S(=O)(=O)c3ccccc3)cc2)no1 | -12 | 0.75 | 1 | -6 | 79*
CCOC(=O)/C=C1\SCC(=O)N1CC(=O)N1CCOCC1 | · | -0.61 | 1 | · | -20
COc1ccc2nc(Nc3nc(CSc4ccc(C)cc4)cc(=O)[nH]3)nc(C)c2c1 | · | 0.31 | 11* | · | ·
CC(C)Cc1cc(C(=O)NCc2cccs2)no1 | -4 | · | 1 | 29 | 100*
COc1cc(OC)cc(C(=O)OCc2cc3ccccc3[nH]c2=O)c1 | -9 | 1.3 | 2 | -47 | 71*
Cc1cccnc1Nc1nc(-c2ccccn2)cs1 | -15 | -0.9 | 1 | 95* | -143
Cc1ccc(OCC(=O)N2CCN(C(=O)c3ccncc3)CC2)cc1 | · | -0.31 | 1 | · | ·
Cc1ccc(Cl)cc1NC(=S)NCc1cccn1C | 4 | -0.86 | 4 | -24 | -94
Cc1ccc(CSc2ncnc3c2cnn3-c2ccccc2)cc1 | 2 | 0.41 | 7 | -28 | ·
COc1ccc(NC(=O)Cn2nnc(-c3ccccc3NS(=O)(=O)c3ccc(OC)cc3)n2)cc1 | 11 | 0.41 | 9.5* | -57 | -24
CCCCNC(=S)N/N=C/C1=CCC2CC1C2(C)C (configuration not stated) | 0 | -0.85 | 8.6* | -7 | 23
CCOC(=O)/C(N=Nc1ccc2c(c1)OCO2)=C(\C)O | · | 0.1 | 0 | · | 18
O=C1CSC(c2ccc(F)cc2)N1c1nc2ccccc2s1 (configuration not stated) | 1 | 1.1 | 2 | -65 | -10
O=S1(=O)C=C(Sc2nc3ccccc3s2)c2ccccc21 | 69* | -0.19 | 2 | -11 | ·
CN(C)c1ccc(NC(=O)CSc2nnc(-c3cccs3)n2Cc2ccco2)cc1 | -5 | · | 2 | -17 | 50
Cc1ccc2nc(/C(C#N)=C/c3cn[nH]c3-c3ccc(F)cc3)[nH]c2c1 | -11 | -0.67 | 10* | -32 | -3
CCN(CC)S(=O)(=O)c1cc(C(=O)OCC(=O)Nc2cccc(S(=O)(=O)N(C)C)c2)ccc1F | · | · | 9.2* | · | ·
SMILES | Yeast lifespan up | Insulin prom up | RAM network inh | BB579 growth dn | INS promoter inh
Cc1cc(N)n2ncc(-c3cccc(Br)c3)c2n1 | -14 | -0.69 | 0 | -36 | 93*
Cc1oc2c(c1C(=O)c1ccc(Cl)cc1)C(=O)C(=O)c1ccccc1-2 | 1 | 0.05 | 2 | 5 | 13
COc1cc(/C=C2\SC(=O)N(CCN)C2=O)ccc1OS(=O)(=O)c1cc(C)ccc1C | · | -0.44 | 8.5* | · | ·
O=C(CSc1ccccc1[N+](=O)[O-])NC1CCS(=O)(=O)C1 (configuration not stated) | 1 | 0.81 | 1 | -30 | -31
Cc1ccc(N2NC(=O)/C(=C\c3cc4c(cc3[N+](=O)[O-])OCO4)C2=O)cc1C | 49* | -0.11 | 0 | -46 | 45
Cc1ccc(NC(=O)c2c(O)c3ccccc3n(C)c2=O)nc1 | 10 | 0.2 | 0 | -62 | 30
Clc1cccc(CSc2nnc(-c3c[nH]c4ccccc34)o2)c1 | -21 | 0.18 | 10* | -25 | ·
CCC(/C=C1\Sc2ccc(OC)cc2N1CC)=C\c1sc2ccc(OC)cc2[n+]1CCCS(=O)(=O)[O-] | · | -3.3 | 1 | · | -18
O=C(O)[C@@H](O)c1ccccc1 | · | 0.54 | · | · | ·
O=C(OCc1ccc([N+](=O)[O-])cc1)C1CCN(S(=O)(=O)c2ccccc2)CC1 | 0 | -0.01 | 9.1* | -28 | -13
Cn1c(=O)c2[nH]c(-c3ccccc3)c(O)c2n(C)c1=O | -2 | 0.14 | 3 | -20 | -10
C/C=N/NC(=O)CCNC(=O)c1ccccc1 | 3 | 0.82 | 0 | -53 | ·
CCC(=O)Nc1ccc(C(=O)OCC(=O)c2ccc(C)c([N+](=O)[O-])c2)cc1 | -16 | 3.4* | 3 | -59 | 10
COc1ccc2oc(=O)c(C(=O)N3c4ccccc4CC3C)cc2c1 (configuration not stated) | -6 | -1 | 1 | -42 | -40
O=C(CSc1nnc(-c2ccco2)n1-c1ccccc1)NCc1ccco1 | -14 | -0.95 | 2 | -46 | 81*
Cc1cc2sc(C(=O)O)c(C)c2s1 | · | · | 1 | 58* | -339
CNCCOc1ccccc1OC(C)C | · | 0.62 | 0 | · | ·
CCOc1ccc(Nc2nc3cc(S(=O)(=O)CC)ccc3o2)cc1 | · | 0.88 | · | · | ·
COc1ccc(CNC(=O)c2c(O)c3cccc4c3n(c2=O)CCC4)cc1 | 34* | -0.74 | 3 | -3 | 31
COc1ccc(-c2nc3oc4cc(OC)ccc4c(=O)c3c(=O)n2Cc2ccco2)cc1 | 27* | 0.06 | -1 | -13 | 0
COCCCn1c(=O)/c(=C\c2ccccc2OC(F)F)s/c1=C(/C#N)C(=O)N1CCOCC1 | · | 0.09 | 9.1* | · | ·
CCC(=O)c1ccc(Oc2ccc(C(=O)c3ccc(C)cc3)cc2[N+](=O)[O-])cc1 | 2 | 0.26 | 11* | -27 | -62
c1ccc(-c2nc(-n3ccnc3)nc(-n3ccnc3)n2)cc1 | -29 | 0.6 | 2 | 74* | -10
Cc1nc2ccccc2c2c1C(=O)N(C)C2=O | -9 | 0.59 | 0 | 66* | 14
COc1ccc(C)cc1S(=O)(=O)N1CCC(C(=O)NCCc2ccccc2)CC1 | 28* | 0.43 | 0 | 8 | 24
COc1ccc(C(=O)NNC(=O)CSc2nnc(COc3ccccc3OC)n2C)cc1 | 3 | · | 3 | -58 | -40
Cc1ccc(S(=O)(=O)N2CCCC2C(=O)N(C)Cc2cccs2)cc1 (configuration not stated) | -11 | 4.2* | 0 | -21 | -48
CC(C)Cn1c(=O)c(C(=O)Nc2cnccn2)c(O)c2ccccc21 | 68* | 1.4 | 1 | -23 | ·
